Results reported in ChEMBL document CHEMBL1212913, “Quinazolin-4-one derivatives: A novel class of noncompetitive NR2C/D subunit-selective N-methyl-D-aspartate receptor antagonists” (J Med Chem, 2010).

Tests used:
[1] = target: Glutamate receptor 1 (Rattus norvegicus, UniProt P19490); assay: Antagonist activity at rat recombinant GLuR1 expressed in Xenopus oocytes assessed as inhibition of glutamate-induced current by two-electrode voltage-clamp electrophysiology; assay type: functional, cell-based, Oocyte
Sequence of Glutamate receptor 1 (P19490 whole entry, the tested form may be a part): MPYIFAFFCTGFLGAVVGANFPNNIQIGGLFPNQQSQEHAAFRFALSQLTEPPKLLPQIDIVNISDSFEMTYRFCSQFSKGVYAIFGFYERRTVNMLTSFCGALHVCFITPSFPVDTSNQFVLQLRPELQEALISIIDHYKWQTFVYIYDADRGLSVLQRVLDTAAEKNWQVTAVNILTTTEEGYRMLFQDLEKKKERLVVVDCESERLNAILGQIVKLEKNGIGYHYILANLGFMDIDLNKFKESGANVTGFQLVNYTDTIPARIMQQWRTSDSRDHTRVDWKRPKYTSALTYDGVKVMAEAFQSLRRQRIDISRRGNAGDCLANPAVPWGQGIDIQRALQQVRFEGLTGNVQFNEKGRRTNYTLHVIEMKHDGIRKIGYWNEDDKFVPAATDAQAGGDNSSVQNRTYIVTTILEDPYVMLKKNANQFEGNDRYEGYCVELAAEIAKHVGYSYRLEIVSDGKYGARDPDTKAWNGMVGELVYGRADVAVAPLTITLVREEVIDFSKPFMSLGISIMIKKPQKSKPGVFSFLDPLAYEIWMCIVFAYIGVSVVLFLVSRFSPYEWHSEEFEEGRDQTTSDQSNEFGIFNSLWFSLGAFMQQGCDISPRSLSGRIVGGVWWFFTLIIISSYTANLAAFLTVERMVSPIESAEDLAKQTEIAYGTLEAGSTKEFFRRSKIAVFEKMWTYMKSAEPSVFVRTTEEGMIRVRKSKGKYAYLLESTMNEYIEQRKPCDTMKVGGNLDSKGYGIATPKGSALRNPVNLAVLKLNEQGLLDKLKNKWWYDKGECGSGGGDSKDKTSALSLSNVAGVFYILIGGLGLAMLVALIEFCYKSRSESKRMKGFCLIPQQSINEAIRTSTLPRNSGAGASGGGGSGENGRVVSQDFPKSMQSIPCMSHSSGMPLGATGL
Procedure, shortened: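 Two-electrode voltage clamp at −40 mV on Xenopus oocytes expressing rat GluR1, perfused with 90 NaCl, 1.0 KCl, 0.5 BaCl2, 0.005 EDTA, 10 HEPES (mM), pH 7.4, 23°C; activated by 100 μM glutamate. From 20 mM DMSO stocks, 5-7 concentrations, ≥4 oocytes each. Hill fit to mean composite curves normalized to control, minimum usually fixed at 0. Response >75% at 100 μM reported as >300 μM.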

[2] = target: Glutamate NMDA receptor; Grin1/Grin2b (Rattus norvegicus, UniProt P35439+Q00960); assay: Antagonist activity at rat recombinant NR1-NR2B receptor expressed in Xenopus oocytes at holding potential of -40mV by two-electrode voltage-clamp electrophysiology; assay type: functional, cell-based, Oocyte; details: read-out: IC50
Procedure, shortened: (§1)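 Oocytes expressing rat NR1-1a with NR2A, NR2B, NR2C or NR2D, clamped at −40 mV in Ba2+/HEPES recording solution pH 7.4, 23°C. Current evoked by 100 μM glutamate plus 30 μM glycine. Final DMSO 0.05-0.5%, 5-7 inhibitor concentrations, ≥4 oocytes each. IC50 from Hill fit of normalized mean composite data. […] Some NR2A oocytes given BAPTA-AM or K-BAPTA.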

[3] = organism: Rattus norvegicus; assay: Selectivity ratio of IC50 for rat recombinant NR1-NR2A receptor to IC50 for rat recombinant NR1-NR2D receptor
Procedure, shortened: (§2)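 Ratio of fitted IC50 values, either NR2A/NR2D or GluR1/NR2D, from two-electrode voltage-clamp Hill fits in oocytes. Where noted, calculated from IC50 values rounded to the nearest μM.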

[4] = target: Ionotropic glutamate receptor NMDA 1/2D (Rattus norvegicus, UniProt P35439+Q62645); assay: Antagonist activity at rat recombinant NR1-NR2D receptor expressed in Xenopus oocytes at holding potential of -40mV by two-electrode voltage-clamp electrophysiology; assay type: functional, cell-based, Oocyte
Sequence of Ionotropic glutamate receptor NMDA 1/2D (Q62645 whole entry, other chains not shown): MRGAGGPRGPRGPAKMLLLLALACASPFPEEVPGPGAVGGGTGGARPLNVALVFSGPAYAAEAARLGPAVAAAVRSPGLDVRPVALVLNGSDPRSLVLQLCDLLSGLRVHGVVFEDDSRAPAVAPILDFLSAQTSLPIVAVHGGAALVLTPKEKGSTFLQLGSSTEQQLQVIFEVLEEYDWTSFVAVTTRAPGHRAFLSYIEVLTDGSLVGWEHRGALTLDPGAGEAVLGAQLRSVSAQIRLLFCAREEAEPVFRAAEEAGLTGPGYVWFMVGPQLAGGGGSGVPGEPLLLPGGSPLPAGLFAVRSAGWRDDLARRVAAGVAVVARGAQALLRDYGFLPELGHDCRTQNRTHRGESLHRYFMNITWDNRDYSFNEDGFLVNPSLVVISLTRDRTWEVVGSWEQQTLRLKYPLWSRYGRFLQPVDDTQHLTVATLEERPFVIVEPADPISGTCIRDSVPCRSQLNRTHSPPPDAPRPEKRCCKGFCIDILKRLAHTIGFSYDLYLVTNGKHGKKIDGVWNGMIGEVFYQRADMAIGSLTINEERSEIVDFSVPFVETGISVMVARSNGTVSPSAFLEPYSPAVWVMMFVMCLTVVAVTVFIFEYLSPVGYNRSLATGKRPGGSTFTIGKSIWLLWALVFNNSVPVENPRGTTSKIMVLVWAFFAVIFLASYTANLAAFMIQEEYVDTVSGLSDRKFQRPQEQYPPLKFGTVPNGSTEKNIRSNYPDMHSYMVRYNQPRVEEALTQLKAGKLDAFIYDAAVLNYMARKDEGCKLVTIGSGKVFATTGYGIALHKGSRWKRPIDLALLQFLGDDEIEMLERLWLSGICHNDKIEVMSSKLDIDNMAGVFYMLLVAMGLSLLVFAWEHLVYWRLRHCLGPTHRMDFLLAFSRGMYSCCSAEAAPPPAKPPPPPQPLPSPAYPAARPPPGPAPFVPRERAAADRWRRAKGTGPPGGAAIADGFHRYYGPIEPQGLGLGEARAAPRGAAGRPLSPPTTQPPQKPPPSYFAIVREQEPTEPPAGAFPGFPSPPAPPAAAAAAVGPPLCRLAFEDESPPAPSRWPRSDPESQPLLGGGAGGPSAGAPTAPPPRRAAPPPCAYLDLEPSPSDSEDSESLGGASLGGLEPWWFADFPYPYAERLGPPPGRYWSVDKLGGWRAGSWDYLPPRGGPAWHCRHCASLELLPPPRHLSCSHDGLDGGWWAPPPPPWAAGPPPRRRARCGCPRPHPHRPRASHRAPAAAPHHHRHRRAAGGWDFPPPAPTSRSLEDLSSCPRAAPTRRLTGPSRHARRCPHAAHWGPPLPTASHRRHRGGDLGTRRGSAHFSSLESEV
Procedure, shortened: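 Oocytes expressing rat NR1-1a with NR2A, NR2B, NR2C or NR2D, clamped at −40 mV in Ba2+/HEPES recording solution pH 7.4, 23°C. Current evoked by 100 μM glutamate plus 30 μM glycine. Final DMSO 0.05-0.5%, 5-7 inhibitor concentrations, ≥4 oocytes each. IC50 from Hill fit of normalized mean composite data. Some NR2A oocytes given BAPTA-AM or K-BAPTA.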

[5] = target: Glutamate NMDA receptor; Grin1/Grin2c (Rattus norvegicus, UniProt P35439+Q00961); assay: Antagonist activity at rat recombinant NR1-NR2C receptor expressed in Xenopus oocytes at holding potential of -40mV by two-electrode voltage-clamp electrophysiology; assay type: functional, cell-based, Oocyte; procedure, shortened: as §1
Sequence of Glutamate NMDA receptor; Grin1/Grin2c (Q00961 whole entry, other chains not shown): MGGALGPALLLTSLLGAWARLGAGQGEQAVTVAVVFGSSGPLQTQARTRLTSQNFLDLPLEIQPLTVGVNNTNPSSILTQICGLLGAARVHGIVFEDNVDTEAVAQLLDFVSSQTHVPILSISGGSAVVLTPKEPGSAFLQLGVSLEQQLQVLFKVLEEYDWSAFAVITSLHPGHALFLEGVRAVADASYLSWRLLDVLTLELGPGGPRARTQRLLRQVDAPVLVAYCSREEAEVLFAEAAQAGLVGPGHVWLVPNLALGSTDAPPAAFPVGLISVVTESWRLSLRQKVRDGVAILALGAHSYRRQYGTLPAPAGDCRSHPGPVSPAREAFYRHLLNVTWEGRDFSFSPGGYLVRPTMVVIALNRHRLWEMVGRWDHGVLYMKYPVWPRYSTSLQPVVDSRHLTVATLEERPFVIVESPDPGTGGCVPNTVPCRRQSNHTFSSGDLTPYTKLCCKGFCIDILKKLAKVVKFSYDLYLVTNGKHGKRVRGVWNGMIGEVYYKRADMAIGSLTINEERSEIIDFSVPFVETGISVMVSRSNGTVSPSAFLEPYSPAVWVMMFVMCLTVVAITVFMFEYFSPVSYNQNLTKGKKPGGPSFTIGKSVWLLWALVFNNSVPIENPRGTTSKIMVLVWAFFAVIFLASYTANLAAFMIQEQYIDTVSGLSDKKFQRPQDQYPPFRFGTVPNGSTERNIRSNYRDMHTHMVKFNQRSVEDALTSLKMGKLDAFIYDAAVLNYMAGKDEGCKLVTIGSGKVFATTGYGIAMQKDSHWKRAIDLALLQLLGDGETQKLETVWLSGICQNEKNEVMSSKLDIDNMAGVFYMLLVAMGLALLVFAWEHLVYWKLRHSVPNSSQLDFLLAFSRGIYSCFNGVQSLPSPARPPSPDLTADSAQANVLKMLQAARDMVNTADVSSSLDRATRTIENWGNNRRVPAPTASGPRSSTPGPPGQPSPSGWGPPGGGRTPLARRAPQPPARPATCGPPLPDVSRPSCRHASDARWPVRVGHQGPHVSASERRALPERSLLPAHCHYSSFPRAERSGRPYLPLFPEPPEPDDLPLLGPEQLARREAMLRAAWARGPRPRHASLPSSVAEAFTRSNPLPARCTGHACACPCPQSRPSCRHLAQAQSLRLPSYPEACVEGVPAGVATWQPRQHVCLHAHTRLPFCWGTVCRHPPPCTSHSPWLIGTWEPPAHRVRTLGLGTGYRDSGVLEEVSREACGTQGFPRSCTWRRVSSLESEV

[6] = organism: Rattus norvegicus; assay: Selectivity ratio of IC50 for rat recombinant GLuR1 to IC50 for rat recombinant NR1-NR2D receptor; procedure, shortened: as §2
[7] = target: Glutamate NMDA receptor; Grin1/Grin2a (Rattus norvegicus, UniProt P35439+Q00959); assay: Antagonist activity at rat recombinant NR1-NR2A receptor expressed in Xenopus oocytes at holding potential of -40mV by two-electrode voltage-clamp electrophysiology; assay type: functional, cell-based, Oocyte; details: read-out: IC50; procedure, shortened: as §1
Sequence of Glutamate NMDA receptor; Grin1/Grin2a (Q00959 whole entry, other chains not shown): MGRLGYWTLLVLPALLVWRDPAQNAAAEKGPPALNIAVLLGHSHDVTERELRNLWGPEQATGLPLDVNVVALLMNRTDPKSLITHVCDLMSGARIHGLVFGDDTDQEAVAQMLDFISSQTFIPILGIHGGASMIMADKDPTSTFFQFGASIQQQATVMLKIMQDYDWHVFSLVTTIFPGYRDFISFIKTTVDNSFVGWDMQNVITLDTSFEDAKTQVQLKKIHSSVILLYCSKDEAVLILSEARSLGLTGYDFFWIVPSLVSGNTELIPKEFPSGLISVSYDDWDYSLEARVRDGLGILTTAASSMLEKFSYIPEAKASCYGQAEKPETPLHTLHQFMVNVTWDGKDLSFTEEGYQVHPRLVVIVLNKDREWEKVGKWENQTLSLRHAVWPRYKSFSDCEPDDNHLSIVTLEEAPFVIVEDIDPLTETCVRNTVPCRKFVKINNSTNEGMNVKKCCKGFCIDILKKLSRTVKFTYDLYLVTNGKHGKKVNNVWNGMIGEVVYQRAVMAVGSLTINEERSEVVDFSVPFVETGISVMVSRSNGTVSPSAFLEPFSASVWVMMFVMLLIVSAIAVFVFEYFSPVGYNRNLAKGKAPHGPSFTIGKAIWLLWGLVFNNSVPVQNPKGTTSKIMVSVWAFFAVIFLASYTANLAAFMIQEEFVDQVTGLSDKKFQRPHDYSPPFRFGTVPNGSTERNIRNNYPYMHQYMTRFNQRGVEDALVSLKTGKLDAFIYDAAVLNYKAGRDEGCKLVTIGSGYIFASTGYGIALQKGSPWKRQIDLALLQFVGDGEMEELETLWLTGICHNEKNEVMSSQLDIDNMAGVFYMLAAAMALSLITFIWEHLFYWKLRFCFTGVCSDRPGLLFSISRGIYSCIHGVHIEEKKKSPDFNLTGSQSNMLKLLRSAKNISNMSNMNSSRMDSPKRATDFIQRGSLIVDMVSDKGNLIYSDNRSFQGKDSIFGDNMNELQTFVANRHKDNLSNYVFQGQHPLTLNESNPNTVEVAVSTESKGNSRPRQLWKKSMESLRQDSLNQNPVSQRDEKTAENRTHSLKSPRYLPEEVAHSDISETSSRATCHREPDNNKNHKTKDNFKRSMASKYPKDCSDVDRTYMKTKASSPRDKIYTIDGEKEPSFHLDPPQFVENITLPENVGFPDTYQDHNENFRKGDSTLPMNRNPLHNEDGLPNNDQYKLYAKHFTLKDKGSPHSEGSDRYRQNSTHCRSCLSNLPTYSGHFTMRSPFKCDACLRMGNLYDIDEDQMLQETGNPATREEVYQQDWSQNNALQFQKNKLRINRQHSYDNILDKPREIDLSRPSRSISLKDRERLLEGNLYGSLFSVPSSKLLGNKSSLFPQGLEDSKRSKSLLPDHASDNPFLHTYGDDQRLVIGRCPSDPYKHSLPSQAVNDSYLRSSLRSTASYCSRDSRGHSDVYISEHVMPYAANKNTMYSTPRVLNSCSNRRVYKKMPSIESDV

Row | IC50 [1] [µM] | IC50 [2] [µM] | Ratio IC50 [3] | IC50 [4] [µM] | IC50 [5] [µM] | Ratio IC50 [6] | IC50 [7] [µM] | Structure (SMILES)
1 | 289 | > 300 | 16 | 13 | 24 | 22 | 208 | COc1ccc2nc(/C=C/c3cccc([N+](=O)[O-])c3)n(-c3cccc(C(=O)O)c3)c(=O)c2c1
2 | 280 | 129 | 52 | 3 | 5 | 93 | 157 | O=C(O)c1ccc(-n2c(/C=C/c3cccc([N+](=O)[O-])c3)nc3ccc(-c4cccs4)cc3c2=O)cc1
3 | 50 | 18 | 7 | 4 | 3 | 13 | 28 | CCCc1ccc2nc(/C=C/c3cccc([N+](=O)[O-])c3)n(-c3ccc(C(=O)O)cc3)c(=O)c2c1
4 | > 300 | 109 | 22 | 10 | 16 | 30 | 224 | O=C(O)c1ccc(-n2c(/C=C/c3cccc([N+](=O)[O-])c3)nc3c(Cl)cc(Cl)cc3c2=O)cc1
5 | 87 | 243 | 6 | 9 | 12 | 10 | 56 | O=C(O)c1ccc(-n2c(/C=C/c3cccc([N+](=O)[O-])c3)nc3c(Cl)cccc3c2=O)cc1
6 | 21 | 11 | 8 | 1 | 2 | 21 | 8 | O=C(O)c1cccc(-n2c(/C=C/c3cccc([N+](=O)[O-])c3)nc3ccc(I)cc3c2=O)c1
7 | > 300 | > 300 | > 5 | 53 | 63 | > 5 | > 300 | CN(C)c1ccc(/C=C/c2nc3ccccc3c(=O)n2-c2ccc(C(=O)O)cc2)cc1
8 | 21 | 25 | 2 | 26 | 22 | 1 | 39 | Cc1ccc2nc(/C=C/c3ccccc3)n(-c3ccc(C(=O)O)cc3)c(=O)c2c1
9 | > 300 | > 300 | 1 | 213 | 281 | 1 | – | O=C(O)c1ccc(-n2c(/C=C/c3cccc([N+](=O)[O-])c3)nc3cc4c(cc3c2=O)OCCO4)cc1
10 | 250 | 98 | 3 | 31 | – | 8 | 100 | COc1ccc(/C=C/c2nc3ccccc3c(=O)n2-c2ccc(C(=O)O)cc2)cc1
11 | 25 | 85 | 3 | 33 | – | 1 | 84 | O=C(O)c1ccc(-n2c(/C=C/c3ccccc3)nc3ccccc3c2=O)cc1

Row | Structure (SMILES) | IC50 [1] [µM] | IC50 [2] [µM] | Ratio IC50 [3] | IC50 [4] [µM] | IC50 [5] [µM] | Ratio IC50 [6] | IC50 [7] [µM]
12 | O=c1c2cc(I)ccc2nc(/C=C/c2cccnc2)n1-c1ccccc1[N+](=O)[O-] | > 300 | 105 | 41 | 5 | 19 | 60 | 206
13 | O=c1c2cc(I)ccc2nc(/C=C/c2cccnc2)n1-c1ccc([N+](=O)[O-])cc1 | > 300 | > 300 | 1 | 218 | 204 | 1 | > 300
14 | COc1cccc(-n2c(/C=C/c3cccnc3)nc3ccc(I)cc3c2=O)c1 | > 300 | > 300 | 1 | – | > 300 | 1 | > 300
15 | O=C(O)c1ccc(-n2c(/C=C/c3ccccc3O)nc3ccccc3c2=O)cc1 | 36 | 18 | 1 | 18 | – | 2 | 20
